For seven compounds, outcome and AC50 results are on record in PubChem BioAssay AID588702 (Broad Institute, 2011).

Activity calls are given as the source filed them.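 How the source made its calls: active means marked loss of luminescence, read as toxicity to breast epithelial cells carrying a control GFP hairpin; inactive means the rest.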

System in one assay: not listed separately
The assay is described as follows: cytotoxicity in HMLE control cells, dose response, counter-screen for breast cancer stem cell project, cell-based, CellTiter-Glo luminescence, dry powder samples (AID 588702). To be noted: HMLE_shGFP viability, CellTiter-Glo luminescence, 72 h. In a few lines:
(§1)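 Material: HMLE mammary epithelial cells expressing shGFP, toxicity counterscreen line. Amount: 1000 HMLE_shGFP cells per well. Buffer or medium: serum-free screening medium for cell seeding. Doses: compound delivered to wells by pin transfer. Schedule: 24 h attachment, 72 h compound exposure. Detection: CellTiter-Glo luminescence. Controls: DMSO-only wells as negative control.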
In general terms: The purpose of a counterscreen is to sort out artefacts and off-target activity.
As to `O=C(COc1c(Cl)cc(Cl)cc1Cl)N/N=C/c1ccc[nH]1`, the outcome was inactive. The same measure, in the same setting: as for `O=C(COc1ccc(Cl)cc1Cl)N/N=C/c1cnc[nH]1`, the entry is “inactive”.

For another assay, the system named is HMLE_shGFP viability, CellTiter-Glo luminescence, 72 h. The assay is described as above.
Details: not given
In a few lines:
as §1
The AC50 is the concentration giving half of the maximal activity seen. With `Cc1cc(Cl)ccc1OCC(=O)N/N=C/c1ccc[nH]1`, the AC50 was 29.9 µM. Still for that read-out and setting: to `O=C(N/N=C/c1ccc[nH]1)c1cc2ccccc2o1` belongs 378 µM.

For the compound `O=C(COc1cc(Cl)ccc1Cl)N/N=C/c1ccc[nH]1`, the half-maximal activity concentration (AC50) is 11.4 µM. The same measure, in the same setting: as for `O=C(COc1ccc(Cl)cc1Cl)N/N=C/c1ccc[nH]1`, the figure is 51.4 µM; as for `CC(C)(C)c1ccc2c(c1)OC(C(=O)N/N=C/c1ccc[nH]1)CO2` (configuration not stated), 21.1 µM.
